Paper PMC4764081 (Science (New York, N.Y.), 2015)

Columns and labels:
centrosomes [1] = assay: centrosome amplification in cells; format: cell-based; settings: fig. S1
p53 = assay: Western blot of p53 in RPE1 cells; format: cell-based, human; settings: RPE1, without genotoxic stress
[2] = test system: RPE1 human retinal pigment epithelial cells; assay: RPE1 passaging assay and flow cytometry; format: cell-based
How it was run: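 RPE1 cells passaged with inhibitor added on day 0 and washed out on day 8; proliferation followed over serial passages. Data are means ± SD, N = 2.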

centrosomes [3] = assay: centrosome depletion; format: cell-based; settings: cellular activity
[4] = target: T1, Polo-like kinase 4 (Plk4) (Homo sapiens, UniProt O00444); assay: Plk4 inhibition in vitro; format: biochemical; settings: read-out: inhibition constant (Ki)
T1 sequence (O00444 1-970): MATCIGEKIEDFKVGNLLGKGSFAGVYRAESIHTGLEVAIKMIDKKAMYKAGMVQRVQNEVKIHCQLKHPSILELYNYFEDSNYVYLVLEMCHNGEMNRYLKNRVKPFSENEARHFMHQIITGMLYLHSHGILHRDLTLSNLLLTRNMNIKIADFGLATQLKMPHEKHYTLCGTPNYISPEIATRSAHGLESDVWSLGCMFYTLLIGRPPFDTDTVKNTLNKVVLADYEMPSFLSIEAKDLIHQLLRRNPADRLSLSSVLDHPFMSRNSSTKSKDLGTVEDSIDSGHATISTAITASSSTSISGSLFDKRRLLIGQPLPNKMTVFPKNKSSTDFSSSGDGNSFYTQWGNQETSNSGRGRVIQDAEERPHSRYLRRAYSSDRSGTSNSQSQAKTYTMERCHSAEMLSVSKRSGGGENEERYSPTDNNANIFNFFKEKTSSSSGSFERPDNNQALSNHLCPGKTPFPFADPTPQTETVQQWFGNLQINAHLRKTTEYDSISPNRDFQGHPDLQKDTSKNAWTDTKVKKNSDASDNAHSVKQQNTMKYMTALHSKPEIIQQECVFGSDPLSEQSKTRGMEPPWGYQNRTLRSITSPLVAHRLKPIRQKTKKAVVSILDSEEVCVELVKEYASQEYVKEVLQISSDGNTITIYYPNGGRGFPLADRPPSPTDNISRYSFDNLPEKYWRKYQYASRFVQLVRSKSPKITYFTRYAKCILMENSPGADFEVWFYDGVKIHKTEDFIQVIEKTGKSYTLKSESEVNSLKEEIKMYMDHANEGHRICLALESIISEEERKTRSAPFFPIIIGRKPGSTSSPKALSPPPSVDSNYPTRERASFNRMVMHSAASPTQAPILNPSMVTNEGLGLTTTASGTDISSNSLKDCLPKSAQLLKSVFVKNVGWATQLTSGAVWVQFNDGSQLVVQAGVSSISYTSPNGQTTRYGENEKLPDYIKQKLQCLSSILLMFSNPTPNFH

[5] = test system: RPE1 cells expressing G95L Plk4; assay: RPE1 Plk4 G95L knock-in cells, centrosome number and passaging; format: cell-based, human; settings: RPE1, both endogenous PLK4 alleles G95L
[6] = test system: NIH/3T3 cells induced to overexpress Plk4-GFP; assay: centriole amplification in cells overexpressing wild-type or G95L Plk4-GFP; format: cell-based, mouse
NIH/3T3 cells = assay: mitotic duration by imaging, NIH/3T3; format: cell-based, mouse; settings: centrosome-less NIH/3T3 cells
HeLa cells = assay: mitotic duration by imaging, HeLa; format: cell-based, human; settings: centrosome-less HeLa cells
[7] = test system: multiciliated Xenopus epithelial cells; assay: centriole number in multiciliated Xenopus epithelial cells; format: cell-based
g-H2A.X foci = g-H2A.X foci in RPE1 nuclei; format: cell-based, human; settings: RPE1 treated cells
How it was run: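 γ-H2A.X foci, marking double-strand DNA breaks, counted in nuclei of treated RPE1 cells. Values are means ± SD, N = 3.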

[8] = test system: HeLa human cervical carcinoma cells; assay: centriole/centrosome depletion and washout in HeLa cells; format: cell-based
How it was run: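 HeLa cells under continuous treatment scored for foci carrying centriolar and pericentriolar markers at each round of division. Cells were imaged 7 days after inhibitor addition and again 10 days after washout.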

[9] = test system: RPE1 cells coexpressing centrin-GFP and H2B-RFP; assay: RPE1 lineage analysis by live-cell imaging; format: cell-based, human; settings: acute treatment
How it was run: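 RPE1 cells coexpressing centrin-GFP and H2B-RFP filmed after inhibitor addition. Both GFP and RFP channels were imaged at first to count centrosomes and follow mother-cell mitosis. Daughter fate was then tracked with RFP only. Arrest was scored as failure to enter mitosis within 48 hours of cell birth, and the percentage arresting per generation was reported; N = 2.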

## COc1ccc2c(c1)[C@]1(C[C@H]1c1ccc3c(/C=C/c4ccc(CN5C[C@@H](C)O[C@@H](C)C5)cc4)n[nH]c3c1)C(=O)N2 [CFI-400945]
Centrosomes [1]
  effect on centrosome number: induces centrosome amplification

## CCOc1cc(C(C)(C)C)ccc1C1=N[C@@](C)(c2ccc(Cl)cc2)[C@@](C)(c2ccc(Cl)cc2)N1C(=O)N1CCN(CCCS(C)(=O)=O)CC1 [R7112, reference compound]
p53
  effect on p53 levels: raised p53 levels
[2]; RPE1, addition day 0, washout day 8
  proliferation after washout: resumption of proliferation

## COc1c(Nc2cc(C)[nH]n2)nc(Sc2ccc(S(=O)(=O)Cc3cccc([N+](=O)[O-])c3F)cc2F)nc1N1CCCCC1 [centrinone-B]
Centrosomes [3]
  centrosome depletion at (concentration): 500 nM
[4]
  Ki: 0.6 nM

## COc1c(Nc2cc(C)[nH]n2)nc(Sc2ccc(S(=O)(=O)Cc3cccc([N+](=O)[O-])c3F)cc2F)nc1N1CCOCC1 [centrinone]
[5]
  centrosome loss or proliferation arrest: did not lead to centrosome loss or proliferation arrest
[6]
  effect on centriole amplification: blocked centriole amplification
NIH/3T3 cells
  increase of mitotic duration: ~20 min
HeLa cells
  increase of mitotic duration: ~1 h
[7]
  effect on centriole number: reduced centriole number
[2]; RPE1, 12-day passaging assay and flow cytometry
  effect on cell cycle: cell cycle arrest in G1
g-H2A.X foci
  g-H2A.X foci abundance: not more abundant
[8]; 10 days after washout
  reversibility of centriole loss: fully reversible
[8]; at each round of cell division
  effect on centriolar and pericentriolar material foci: progressive reduction
Centrosomes [3]
  centrosome depletion at (concentration): 100 nM
[9]; one-centrosome progeny of pioneer one-centrosome mothers
  fraction of progeny arrested: 25.5%
[9]; progeny of pioneer zero-centrosome mothers
  fraction of progeny arrested: 70%
[9]; zero-centrosome progeny of pioneer one-centrosome mothers
  fraction of progeny arrested: 33.0%
